Read-outs that look alike come from different tables or passages of the source.
What was measured:
[1] = Stability tests of QC samples in pooled human plasma; format: physicochemical; details: for degradation of QC samples: QC low, medium and high
Method in brief: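 QC samples (12, 120, 900 ng/mL) spiked into pooled human plasma in triplicate, then held at bench top, in the autosampler, or 1 month at -80 °C. Extraction: diethyl ether liquid-liquid, dried under nitrogen at 37 °C, reconstituted in mobile phase. Analysis: C18 LC-MS/MS with positive ESI MRM (438.3/357.2) against a 1/x2-weighted calibration (5–1000 ng/mL). Accuracy = measured/nominal × 100%.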

renal cancer patients = renal cancer patients in clinical trials, up; cited from earlier work
albumin = details: mainly bound to albumin; cited from earlier work
[2] = Calculated hepatic extraction ratio; details: low (<0.3)
[3] = format: in vivo, human; details: oral 800 mg daily
Method in brief: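 Plasma from patients on oral 800 mg daily for at least one week, excluding combined TKI therapy; blood centrifuged at 3000 rpm, plasma stored at -20 °C. Free fraction by rapid equilibrium dialysis (8000 Da cut-off) against PBS at 37 °C, 250 rpm, 6 h, in technical duplicates. Quantified by C18 HPLC with positive-ESI MRM, erlotinib internal standard, calibration 5–1000 ng/mL.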

- degradation of QC samples ([1]; 1 month of storage at -80 °C): No significant degradation
- Stability, Accuracy (%) from nominal concentration ([1]; Autosampler: extracted samples stored for 14 h at room temperature, 12 ppb): 96.45%
- Stability, Accuracy (%) from nominal concentration ([1]; Autosampler: extracted samples stored for 14 h at room temperature, 120 ppb): 96.56%
- Stability, Accuracy (%) from nominal concentration ([1]; Autosampler: extracted samples stored for 14 h at room temperature, 900 ppb): 96.02%
- Stability, Accuracy (%) from nominal concentration ([1]; Bench Top: plasma samples stored at room temperature for 8h, 12 ppb): 113.11%
- Stability, Accuracy (%) from nominal concentration ([1]; Bench Top: plasma samples stored at room temperature for 8h, 120 ppb): 93.21%
- Stability, Accuracy (%) from nominal concentration ([1]; Bench Top: plasma samples stored at room temperature for 8h, 900 ppb): 97.02%
- Stability, Accuracy (%) from nominal concentration ([1]; Freeze Thaw: three freeze thaw cycles, 12 ppb): 93.79%
- Stability, Accuracy (%) from nominal concentration ([1]; Freeze Thaw: three freeze thaw cycles, 120 ppb): 93.50%
- Stability, Accuracy (%) from nominal concentration ([1]; Freeze Thaw: three freeze thaw cycles, 900 ppb): 100.49%
- Stability, Accuracy (%) from nominal concentration ([1]; Long Term: stored at -80 °C for 1 month, 12 ppb): 100.58%
- Stability, Accuracy (%) from nominal concentration ([1]; Long Term: stored at -80 °C for 1 month, 120 ppb): 113.89%
- Stability, Accuracy (%) from nominal concentration ([1]; Long Term: stored at -80 °C for 1 month, 900 ppb): 114.23%
- degradation of QC samples ([1]; auto sampler conditions): No significant degradation
- degradation of QC samples ([1]; bench top conditions): No significant degradation
- calculated hepatic extraction ratio [2]: 0.00346
- free drug concentration ([3]; 17 patients' plasma samples, mean ± standard deviation): 5.84 ± 3.02 ng/mL
- Plasma free drug concentration (Median ± Interquartile range) ([3]; patients with low albumin level (<40 g/L) (n = 7)): 6.49 ± 3.65 ng/mL
- Plasma free drug concentration (Median ± Interquartile range) ([3]; patients with normal albumin level (n = 8)): 4.88 ± 2.71 ng/mL
- Plasma free drug concentration (Median ± Interquartile range) ([3]; patients with very low albumin level (<30 g/L) (n = 2)): 3.44 ± 1.32 ng/mL
SMILES: Cc1ccc(Nc2nccc(N(C)c3ccc4c(C)n(C)nc4c3)n2)cc1S(N)(=O)=O [pazopanib, Pazopanib]
- degradation of QC samples ([1]; three freeze-thaw cycles): did not result in significant degradation
- proportion of patients with increases in serum transaminases and bilirubin (renal cancer patients): 40–50%
- plasma protein binding (albumin): > 99.9%
